These results are taken from ChEMBL document CHEMBL1157065, “Synthesis and evaluation of some new substituted benzothiazepine and benzoxazepine derivatives as anticonvulsant agents” (Eur J Med Chem, 2010).

A value given as a limit tells only on which side of the number the result lay.

Series [1] in a line: Acute toxicity in ip dosed mouse. The class given is organism-based. The note with it: in vivo, read-out: ALD50.
Another series has as its system Rattus norvegicus. As to the kind of experiment: Anticonvulsant activity in Charles foster rat assessed as protection against maximal electroshock-induced seizures at 30 mg/kg, ip administered 1 hr before electroshock challenge. The class given is functional. The following applies: route intraperitoneal. In a few lines:
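Charles Foster rats of either sex, 90–150 g, in groups of ten, dosed i.p. with test drug or phenytoin sodium 30 mg/kg. 1 h after dosing, shock of 150 mA delivered by convulsiometer through ear electrodes for 2 s. Presence or absence of extensor response recorded.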
Background: Protection in the maximal electroshock model is a classic sign of anticonvulsant action.

As for `Oc1ccc(C2=Nc3ccccc3SC(c3ccccc3Cl)C2)cc1` (configuration not stated), the LD50 in series [1] was greater than 1000 mg/kg. The Activity with Rattus norvegicus was determined as 80%.

With `COc1ccc(N/C=C2\C(c3ccc(O)cc3)=Nc3ccccc3OC2c2ccccc2O)cc1` (configuration not stated), the LD50 in series [1] was greater than 1000 mg/kg. The Activity with Rattus norvegicus was 60%.

Regarding `Oc1ccc(C2=Nc3ccccc3OC(c3ccc(O)cc3)C2)cc1` (configuration not stated), in series [1], the LD50 was greater than 1000 mg/kg. The Activity in the series on Rattus norvegicus was 70%.

For the molecule `Oc1ccc(C2=Nc3ccccc3SC(c3ccc(O)cc3)/C2=C/Nc2ccc(Cl)cc2)cc1` (configuration not stated), in series [1], the LD50 is greater than 1000 mg/kg. Also, the Activity in the series with Rattus norvegicus was 60%.

Consider `Oc1ccc(C2=Nc3ccccc3OC(c3ccc(Cl)cc3)C2)cc1` (configuration not stated), for which, in series [1], the LD50 was greater than 1000 mg/kg. Further, the Activity in the series with Rattus norvegicus turned out to be 60%.

Consider `COc1ccc(N/C=C2\C(c3ccc(O)cc3)=Nc3ccccc3SC2c2ccccc2O)cc1` (configuration not stated), for which the LD50 in series [1] was greater than 1000 mg/kg. Further, the Activity in the series with Rattus norvegicus turned out to be 70%.

In the case of `Oc1ccc(C2=Nc3ccccc3SC(c3ccc(Cl)cc3)C2)cc1` (configuration not stated), the LD50 in series [1] was greater than 1000 mg/kg. Moreover, in the series with Rattus norvegicus, the Activity amounted to 70%.

Consider `COc1ccc(N/C=C2\C(c3ccc(O)cc3)=Nc3ccccc3SC2c2ccccc2Cl)cc1` (configuration not stated), for which, in series [1], the LD50 is greater than 1000 mg/kg. For the same molecule, the Activity in the series with Rattus norvegicus stood at 90%.

Turning to `Oc1ccc(C2=Nc3ccccc3OC(c3ccccc3O)C2)cc1` (configuration not stated), the LD50 in series [1] was greater than 1000 mg/kg. Further, in the series on Rattus norvegicus, the Activity turned out to be 60%.

Turning to `COc1ccc(N/C=C2\C(c3ccc(O)cc3)=Nc3ccccc3SC2c2ccc(Cl)cc2)cc1` (configuration not stated), the LD50 in series [1] was greater than 2000 mg/kg. Also, the Activity in the series on Rattus norvegicus was 70%.

Take `COc1ccc(N/C=C2\C(c3ccc(O)cc3)=Nc3ccccc3OC2c2cccc(OC)c2)cc1` (configuration not stated): the LD50 in series [1] was greater than 1000 mg/kg. For the same molecule, in the series on Rattus norvegicus, the Activity was 70%.

On to `CC(O)CO` (configuration not stated) [PROPYLENE GLYCOL], for which the Activity in the series on Rattus norvegicus was determined as 0%.

As for `Oc1ccc(C2=Nc3ccccc3SC(c3ccc(Cl)cc3)/C2=C/Nc2ccc(Cl)cc2)cc1` (configuration not stated), in series [1], the LD50 was greater than 1000 mg/kg. Also, in the series on Rattus norvegicus, the Activity is listed as 70%.

`Oc1ccc(C2=Nc3ccccc3SC(c3ccccc3O)/C2=C/Nc2ccc(Cl)cc2)cc1` (configuration not stated): in series [1], the LD50 is greater than 1000 mg/kg. Also, the Activity in the series on Rattus norvegicus is listed as 60%.

On to `COc1ccc(N/C=C2\C(c3ccc(O)cc3)=Nc3ccccc3OC2c2ccc(O)cc2)cc1` (configuration not stated), for which, in series [1], the LD50 is greater than 1000 mg/kg. Moreover, the Activity in the series with Rattus norvegicus was found to be 50%.

With `Oc1ccc(C2=Nc3ccccc3OC(c3ccccc3O)/C2=C/Nc2ccc(Cl)cc2)cc1` (configuration not stated), the LD50 in series [1] is greater than 1000 mg/kg. Moreover, the Activity in the series on Rattus norvegicus is on record as 60%.

Regarding `Oc1ccc(C2=Nc3ccccc3OC(c3ccccc3Cl)C2)cc1` (configuration not stated), the LD50 in series [1] was greater than 1000 mg/kg. Also, the Activity in the series with Rattus norvegicus is 70%.

For `Oc1ccc(C2=Nc3ccccc3SC(c3ccccc3Cl)/C2=C/Nc2ccc(Cl)cc2)cc1` (configuration not stated), the LD50 in series [1] is greater than 1000 mg/kg. The Activity in the series with Rattus norvegicus came to 70%.

Turning to `COc1ccc(N/C=C2\C(c3ccc(O)cc3)=Nc3ccccc3SC2c2cccc(OC)c2)cc1` (configuration not stated), the LD50 in series [1] was greater than 1000 mg/kg. The Activity in the series on Rattus norvegicus is 50%.

With `O=C1N=C([O-])NC1(c1ccccc1)c1ccccc1.[Na+]` [PHENYTOIN SODIUM], the Activity in the series with Rattus norvegicus turned out to be 80%.

`COc1cccc(C2CC(c3ccc(O)cc3)=Nc3ccccc3O2)c1` (configuration not stated): the LD50 in series [1] was greater than 1000 mg/kg. The Activity in the series with Rattus norvegicus stood at 20%.

With `COc1cccc(C2Sc3ccccc3N=C(c3ccc(O)cc3)/C2=C\Nc2ccc(Cl)cc2)c1` (configuration not stated), the LD50 in series [1] was greater than 1000 mg/kg. Also, the Activity in the series with Rattus norvegicus is listed as 40%.

For `Oc1ccc(C2=Nc3ccccc3OC(c3ccccc3Cl)/C2=C/Nc2ccc(Cl)cc2)cc1` (configuration not stated), the LD50 in series [1] is greater than 1000 mg/kg. The Activity with Rattus norvegicus is on record as 50%.

For the molecule `COc1ccc(N/C=C2\C(c3ccc(O)cc3)=Nc3ccccc3OC2c2ccc(Cl)cc2)cc1` (configuration not stated), the LD50 in series [1] was greater than 1000 mg/kg. Also, the Activity in the series with Rattus norvegicus worked out at 50%.

With `COc1cccc(C2CC(c3ccc(O)cc3)=Nc3ccccc3S2)c1` (configuration not stated), the LD50 in series [1] is greater than 1000 mg/kg. For the same molecule, the Activity in the series on Rattus norvegicus came out at 30%.

Take `Oc1ccc(C2=Nc3ccccc3OC(c3ccc(Cl)cc3)/C2=C/Nc2ccc(Cl)cc2)cc1` (configuration not stated): the LD50 in series [1] is greater than 1000 mg/kg. Moreover, the Activity with Rattus norvegicus was 60%.

Take `COc1ccc(N/C=C2\C(c3ccc(O)cc3)=Nc3ccccc3SC2c2ccc(O)cc2)cc1` (configuration not stated): the LD50 in series [1] is greater than 1000 mg/kg. Also, in the series with Rattus norvegicus, the Activity amounted to 60%.

For `COc1cccc(C2Oc3ccccc3N=C(c3ccc(O)cc3)/C2=C\Nc2ccc(Cl)cc2)c1` (configuration not stated), the LD50 in series [1] is greater than 1000 mg/kg. The Activity in the series with Rattus norvegicus was determined as 30%.

For `COc1ccc(N/C=C2\C(c3ccc(O)cc3)=Nc3ccccc3OC2c2ccccc2Cl)cc1` (configuration not stated), the LD50 in series [1] is greater than 1000 mg/kg. Moreover, in the series with Rattus norvegicus, the Activity came to 60%.

Regarding `Oc1ccc(C2=Nc3ccccc3SC(c3ccc(O)cc3)C2)cc1` (configuration not stated), in series [1], the LD50 was greater than 1000 mg/kg. Besides, the Activity with Rattus norvegicus was found to be 60%.

For `Oc1ccc(C2=Nc3ccccc3SC(c3ccccc3O)C2)cc1` (configuration not stated), the LD50 in series [1] is greater than 1000 mg/kg. The Activity with Rattus norvegicus stood at 70%.

On to `Oc1ccc(C2=Nc3ccccc3OC(c3ccc(O)cc3)/C2=C/Nc2ccc(Cl)cc2)cc1` (configuration not stated), for which, in series [1], the LD50 was greater than 1000 mg/kg. The Activity in the series on Rattus norvegicus came out at 70%.
